According to ChEMBL document CHEMBL3243962, “Antileukemic activity of derivatives of 1,2-dimethyl-3,4-bis(hydroxymethyl)-5-phenylpyrrole bis(N-methylcarbamate)” (J Med Chem, 1979):
The source made the active and inactive calls.

Experiments:
[1] = test system: Mus musculus; assay: Toxicity in mouse P388 cells allografted CD2F1 mouse assessed as body weight loss at 100 mg/kg, ip of total 9 doses starting 24 hrs post tumor inoculation measured on day 5 of inoculation relative to control; type: organism-based; parameters: dose 100 mg/kg, route intraperitoneal; settings: in vivo
Procedure, shortened: (§1)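 Male CD2F1 mice inoculated ip with 6×10^6 P388 leukemia cells. Compounds given ip as distilled water–Tween 80 suspension, nine daily doses starting 24 h after inoculation; six mice per dose group. Treated-minus-control body-weight change (T − C) and toxicity-day survivors recorded on day 5 (4 days after first dose).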

[2] = test system: Mus musculus; assay: Toxicity in mouse P388 cells allografted CD2F1 mouse assessed as mouse survival at 6.25 mg/kg, ip of total 9 doses starting 24 hrs post tumor inoculation measured on day 5 of inoculation relative to control; type: organism-based; parameters: dose 6.25 mg/kg, route intraperitoneal; settings: in vivo
Procedure, shortened: (§2)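 Male CD2F1 mice bearing ip P388 leukemia (6×10^6 cells) were dosed ip with nine daily doses in distilled water–Tween 80 suspension, starting 24 h after inoculation. Survivors per group of 6 were counted on day 5, i.e. 4 days after the first dose. Body-weight change of treated minus control mice was also recorded.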

[3] = test system: Mus musculus; assay: Toxicity in mouse P388 cells allografted CD2F1 mouse assessed as body weight loss at 25 mg/kg, ip of total 9 doses starting 24 hrs post tumor inoculation measured on day 5 of inoculation relative to control; type: organism-based; parameters: dose 25 mg/kg, route intraperitoneal; settings: in vivo; procedure, shortened: as §1
[4] = test system: Proteus vulgaris; assay: Antimicrobial activity against Proteus vulgaris ATCC 6380 at 1 mg after 24 hrs by disk sensitivity assay; type: functional, organism-based
Procedure, shortened: (§3)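 Bacteria grown 24 h in trypticase soy broth; 1 mL used to seed a lawn on trypticase soy agar. Sterile 6 mm paper disks carrying 1 mg test compound placed on agar, incubated 24 h at 37 °C, then zone of inhibition around each disk measured.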

[5] = test system: Mus musculus; assay: Toxicity in mouse P388 cells allografted CD2F1 mouse assessed as body weight loss at 6.25 mg/kg, ip of total 9 doses starting 24 hrs post tumor inoculation measured on day 5 of inoculation relative to control; type: organism-based; parameters: dose 6.25 mg/kg, route intraperitoneal; settings: in vivo; procedure, shortened: as §1
[6] = test system: P388; assay: Antitumor activity against mouse P388 cells allografted in CD2F1 mouse assessed as increase in mouse survival at 12.5 mg/kg, ip of total 9 doses starting 24 hrs post tumor inoculation measured on day 5 of inoculation relative to control; type: functional; settings: route intraperitoneal
Procedure, shortened: (§4)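 Male CD2F1 mice inoculated ip with 6×10^6 P388 leukemia cells. Dosing was ip as a suspension in distilled water–Tween 80, nine daily doses starting 24 h after inoculation. Activity was read as median survival time of treated vs control mice (% T/C); % T/C ≥ 120 was considered significant. Groups were 6 mice.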

[7] = test system: Serratia marcescens; assay: Antimicrobial activity against Serratia marcescens ATCC 8100 at 1 mg after 24 hrs by disk sensitivity assay; type: functional, organism-based; procedure, shortened: as §3
[8] = test system: P388; assay: Antitumor activity against mouse P388 cells allografted in CD2F1 mouse assessed as increase in mouse survival at 6.25 mg/kg, ip of total 9 doses starting 24 hrs post tumor inoculation measured on day 5 of inoculation relative to control; type: functional; settings: route intraperitoneal; procedure, shortened: as §4
[9] = test system: Staphylococcus aureus; assay: Antimicrobial activity against Staphylococcus aureus ATCC 25923 at 1 mg after 24 hrs by disk sensitivity assay; type: functional, organism-based; procedure, shortened: as §3
[10] = test system: Mus musculus; assay: Toxicity in mouse P388 cells allografted CD2F1 mouse assessed as body weight loss at 12.5 mg/kg, ip of total 9 doses starting 24 hrs post tumor inoculation measured on day 5 of inoculation relative to control; type: organism-based; parameters: dose 12.5 mg/kg, route intraperitoneal; settings: in vivo; procedure, shortened: as §1
[11] = test system: Salmonella typhimurium; assay: Antimicrobial activity against Salmonella typhimurium ATCC 14028 at 1 mg after 24 hrs by disk sensitivity assay; type: functional, organism-based; settings: Salmonella enterica subsp. enterica serovar Typhimurium; procedure, shortened: as §3
[12] = test system: P388; assay: Antitumor activity against mouse P388 cells allografted in CD2F1 mouse assessed as increase in mouse survival at 50 mg/kg, ip of total 9 doses starting 24 hrs post tumor inoculation measured on day 5 of inoculation relative to control; type: functional; settings: route intraperitoneal; procedure, shortened: as §4
[13] = test system: Mus musculus; assay: Toxicity in mouse P388 cells allografted CD2F1 mouse assessed as mouse survival at 25 mg/kg, ip of total 9 doses starting 24 hrs post tumor inoculation measured on day 5 of inoculation relative to control; type: organism-based; parameters: dose 25 mg/kg, route intraperitoneal; settings: in vivo; procedure, shortened: as §2
[14] = test system: Escherichia coli; assay: Antimicrobial activity against Escherichia coli ATCC 25922 at 1 mg after 24 hrs by disk sensitivity assay; type: functional, organism-based; procedure, shortened: as §3
[15] = test system: P388; assay: Antitumor activity against mouse P388 cells allografted in CD2F1 mouse assessed as increase in mouse survival at 25 mg/kg, ip of total 9 doses starting 24 hrs post tumor inoculation measured on day 5 of inoculation relative to control; type: functional; settings: route intraperitoneal; procedure, shortened: as §4
[16] = test system: Mus musculus; assay: Toxicity in mouse P388 cells allografted CD2F1 mouse assessed as body weight loss at 50 mg/kg, ip of total 9 doses starting 24 hrs post tumor inoculation measured on day 5 of inoculation relative to control; type: organism-based; parameters: dose 50 mg/kg, route intraperitoneal; settings: in vivo; procedure, shortened: as §1
[17] = test system: Mus musculus; assay: Toxicity in mouse P388 cells allografted CD2F1 mouse assessed as mouse survival at 12.5 mg/kg, ip of total 9 doses starting 24 hrs post tumor inoculation measured on day 5 of inoculation relative to control; type: organism-based; parameters: dose 12.5 mg/kg, route intraperitoneal; settings: in vivo; procedure, shortened: as §2
[18] = test system: Enterobacter cloacae; assay: Antimicrobial activity against Enterobacter cloacae ATCC 23355 at 1 mg after 24 hrs by disk sensitivity assay; type: functional, organism-based; procedure, shortened: as §3
[19] = test system: Klebsiella pneumoniae; assay: Antimicrobial activity against Klebsiella pneumoniae ATCC 23357 at 1 mg after 24 hrs by disk sensitivity assay; type: functional, organism-based; procedure, shortened: as §3
[20] = test system: Staphylococcus epidermidis; assay: Antimicrobial activity against Staphylococcus epidermidis ATCC 12228 at 1 mg after 24 hrs by disk sensitivity assay; type: functional, organism-based; procedure, shortened: as §3
[21] = test system: Mus musculus; assay: Toxicity in mouse P388 cells allografted CD2F1 mouse assessed as mouse survival at 50 mg/kg, ip of total 9 doses starting 24 hrs post tumor inoculation measured on day 5 of inoculation relative to control; type: organism-based; parameters: dose 50 mg/kg, route intraperitoneal; settings: in vivo; procedure, shortened: as §2
[22] = test system: Mus musculus; assay: Toxicity in mouse P388 cells allografted CD2F1 mouse assessed as mouse survival at 100 mg/kg, ip of total 9 doses starting 24 hrs post tumor inoculation measured on day 5 of inoculation relative to control; type: organism-based; parameters: dose 100 mg/kg, route intraperitoneal; settings: in vivo; procedure, shortened: as §2
[23] = test system: P388; assay: Antitumor activity against mouse P388 cells allografted in CD2F1 mouse assessed as increase in mouse survival at 100 mg/kg, ip of total 9 doses starting 24 hrs post tumor inoculation measured on day 5 of inoculation relative to control; type: functional; settings: route intraperitoneal; procedure, shortened: as §4

Row | Compound | Activity [1] | Activity [2] | Activity [3] | Activity [5] | T/C [6] | T/C [8] | Activity [9] | Activity [10] | T/C [12] | Activity [13] | T/C [15] | Activity [16] | Activity [17] | Activity [20] | Activity [21] | T/C [23] | further results
1 | CNC(=O)OCc1c(COC(=O)NC)c(-c2ccc([N+](=O)[O-])cc2)n(C)c1C | 4.4 g | Non-toxic | 5.5 g | 2.9 g | 169% | 153% | inactive | 4.1 g | < 90% | Non-toxic | <90% | 6.6 g | Non-toxic | inactive | – | – | Activity [4]: inactive; Activity [7]: inactive; Activity [11]: inactive; Activity [14]: inactive; Activity [18]: inactive; Activity [19]: inactive
2 | CNC(=O)OCc1c(COC(=O)NC)c(-c2ccc(Cl)c(Cl)c2)n(C)c1C | 5.9 g | Non-toxic | 2.4 g | 1.7 g | 145% | 145% | – | 1.7 g | 163% | Non-toxic | 148% | 3.2 g | Non-toxic | Active | Non-toxic | – | –
3 | CNC(=O)OCc1c(COC(=O)NC)c(-c2ccc(C)cc2)n(C)c1C | 1.8 g | Non-toxic | 3.4 g | 1.4 g | 144% | 138% | – | 3.2 g | – | Non-toxic | 144% | 4.5 g | Non-toxic | – | – | – | Activity [22]: Toxic
4 | CNC(=O)OCc1c(COC(=O)NC)c(-c2ccc(OC)cc2)n(C)c1C | 5.5 g | Non-toxic | 3.4 g | 2.4 g | 138% | 135% | Active | 3.2 g | 152% | Non-toxic | 145% | 4.4 g | Non-toxic | Active | Non-toxic | <70% | –
5 | CNC(=O)OCc1c(COC(=O)NC)c(-c2ccc(Cl)cc2)n(C)c1C | 7.5 g | Non-toxic | 4.4 g | 3.4 g | 155% | 155% | – | 3.2 g | 165% | Non-toxic | 153% | 5.7 g | Non-toxic | – | Non-toxic | – | –
6 | CNC(=O)OCc1c(COC(=O)NC)c(-c2ccccc2)n(C)c1C | 6 g | Non-toxic | 3.9 g | 2.5 g | 130% | 135% | – | 3.3 g | 90% | Non-toxic | 145% | 4.6 g | Non-toxic | – | Non-toxic | <70% | –
7 | CNC(=O)OCc1c(COC(=O)NC)c(-c2ccc(C(C)(C)C)cc2)n(C)c1C | 4.4 g | Non-toxic | 4 g | 2 g | 155% | 152% | inactive | 3.8 g | 97% | Non-toxic | 158% | 5.1 g | Non-toxic | inactive | – | – | Activity [4]: inactive; Activity [7]: inactive; Activity [11]: inactive; Activity [14]: inactive; Activity [18]: inactive; Activity [19]: inactive
8 | CNC(=O)OCc1c(COC(=O)NC)c(-c2ccc(N)cc2)n(C)c1C | 3.5 g | Non-toxic | 0.4 g | 0.7 g | 98% | 92% | – | 0.1 g | 119% | – | 100% | 2.5 g | Non-toxic | – | Non-toxic | 135% | –
9 | CNC(=O)OCc1c(COC(=O)NC)c(-c2ccc(F)cc2)n(C)c1C | 1.8 g | Non-toxic | 3.9 g | 2.4 g | 130% | 134% | Active | 4.3 g | 132% | Non-toxic | 150% | 5.1 g | Non-toxic | Active | Non-toxic | – | Activity [22]: Toxic
